The values below come from PMC5108443 (Cardiovascular Therapeutics, 2016).

Data set [1] is described as follows: Steady-state plasma pharmacokinetics of LCZ696 analytes. In kind it is in vivo, human. The note with it: for T1/2, mean (SD): LCZ696 200 mg bid (Day 21), patients with stable HF; for Exposure in patients with HF higher than in healthy subjects: LCZ696 200 mg bid, healthy-subject exposure from ref 20; for Dose proportionality of Cmax and AUC0-12 h: between LCZ696 100- and 200-mg doses; for Tmax / AUC(0-t) / Cmax: human, plasma.

Data set [2] has as its system plasma aldosterone. Kind of data set: Plasma aldosterone. It counts as in vivo, human. Put shortly: (§1)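 Chronic HF patients (NYHA II–IV, LVEF ≤40%), domiciled on a fixed 3 g sodium/5 g potassium diet. ACEI/ARB stopped over a 24-h run-in. Oral test compound given 100 mg bid for 7 days, then 200 mg bid for 14 days. Plasma drawn at baseline, predose, and 4, 12, 16, 24 h post-dose on Days 7 and 21. Geometric means; ratio-to-baseline with 95% CI by paired t-test on log data.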

Data set [3] deals with plasma ANP. The experiment in a line: Plasma ANP. In kind it is in vivo, human. The note with it: for Plasma ANP, ratio-to-baseline (95% CI): geometric mean ratio; for Plasma ANP, predose: geometric mean.
Data set [4] relates to urine ANP. Kind of data set: Urine ANP. The conditions noted are these: for Urine ANP, ratio-to-baseline (95% CI): geometric mean ratio; for Urine ANP: geometric mean. It counts as in vivo, human.
Data set [5] is described as follows: Urinary sodium, potassium and creatinine excretion. In kind it is in vivo, human. The conditions noted are these: either treatment period (100 and 200 mg bid). The gist of the method:
(§2)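 Same patients, diet and oral dosing schedule. Urine collected over 24 h as two 12-h fractions (8:00–20:00, 20:00–8:00) at baseline, Day 7 and Day 21. Volume recorded; sodium, potassium and creatinine measured by standard laboratory methods, NT-proBNP by Elecsys immunoassay. Geometric means calculated; ratio-to-baseline by paired t-test on log-transformed data.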

Data set [6] deals with plasma renin concentration (PRC). Kind of data set: Plasma renin concentration. In kind it is in vivo, human. The conditions noted are these: for PRC, ratio-to-baseline (95% CI): geometric mean ratio; for PRC, predose: geometric mean. Put shortly: as §1
Data set [7] relates to urinary NT-proBNP. The experiment in a line: Urinary NT-proBNP. In kind it is in vivo, human. Put shortly: as §2
In data set [8] the test system is urine cGMP. Kind of data set: Urine cGMP. It counts as in vivo, human. The note with it: for Urine cGMP, ratio-to-baseline (95% CI): geometric mean ratio; for Urine cGMP: geometric mean.
The subject of data set [9] is plasma endothelin-1 (ET-1). Kind of data set: Plasma endothelin-1. In kind it is in vivo, human. The gist of the method:
as §1

Data set [10] has as its system plasma renin activity (PRA). The experiment in a line: Plasma renin activity. In kind it is in vivo, human. The conditions noted are these: for PRA, ratio-to-baseline (95% CI): geometric mean ratio; for PRA, predose: geometric mean. Put shortly:
as §1

The test system of data set [11] is plasma NT-proBNP. The experiment in a line: Plasma NT-proBNP. In kind it is in vivo, human. Put shortly:
as §1

The subject of data set [12] is plasma cGMP. The experiment in a line: Plasma cGMP. It counts as in vivo, human. The note with it: for Plasma cGMP, ratio-to-baseline (95% CI): geometric mean ratio; for Plasma cGMP, predose: geometric mean.
Data set [13] can be described thus: Safety and tolerability: adverse events. It counts as in vivo, human. The gist of the method:
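Open-label study in HFrEF patients: 24-h run-in with ACEI/ARB stopped and other HF drugs kept, then oral test compound 100 mg bid for 7 days and 200 mg bid for 14 days. Patients domiciled on a standardized diet of 3 g sodium and 5 g potassium daily. Monitoring by ECG, vital signs, and electrolyte, renal and hepatic panels. Safety set comprised all patients dosed at least once.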

For data set [14] the following is noted: patients with HFrEF, PARADIGM-HF; cited from earlier work.
Where [15] appears, read: Day 21, predose, LCZ696 200 mg bid for 14 days.
Setting [16] is: Day 7 (LCZ696 100 mg bid), N=30.
The mark [17] stands for this setting: Day 21 (LCZ696 200 mg bid), N=27.

With `C[C@H](C[C@@H](Cc1ccc(-c2ccccc2)cc1)NC(=O)CCC(=O)O)C(=O)O` [LBQ657], in data set [1] (oral), the “T1/2, mean (SD)” value is given as 18.4 (6.8) h. For the same molecule, in [1], the “Exposure in patients with HF higher than in healthy subjects” value (“Exposure in patients with HF higher than” for short) is about 110%; the “Dose proportionality of Cmax and AUC0-12 h” value (“Dose proportionality” for short) is recorded as “approximately dose‐proportional”. In data set [1] (oral, 200 mg), the Tmax was at most 2.5 h. In data set [1] (po, 100 mg), the AUC(0-t) is 82600 ng·h/mL, the maximum concentration (Cmax) stood at 9100 ng/mL and the Tmax came to 2.5 h. In data set [1] (po, 200 mg), the AUC(0-t) was 147000 ng·h/mL, the highest concentration (Cmax) is 16300 ng/mL and the time of peak concentration (Tmax) is 2 h.

As to `CCOC(=O)[C@H](C)C[C@@H](Cc1ccc(-c2ccccc2)cc1)NC(=O)CCC(=O)O` [Sacubitril, sacubitril], the “T1/2, mean (SD)” value in data set [1] (oral) was 3.9 (3.6) h. Besides, in data set [1], the “Exposure in patients with HF higher than” value is given as “approximately 55%”; the “Dose proportionality” value is recorded as “approximately dose‐proportional”. The time to peak (Tmax) in data set [1] (oral, 200 mg) is at most 0.5 h. Besides, in data set [1] (po, 100 mg), the exposure AUC(0-t) worked out at 1540 ng·h/mL, the highest level (Cmax) was 1230 ng/mL and the Tmax came out at 0.5 h. In data set [1] (po, 200 mg), the AUC(0-t) worked out at 3150 ng·h/mL, the Cmax came to 2410 ng/mL and the Tmax is 0.5 h.

As to `CCCCC(=O)N(Cc1ccc(-c2ccccc2-c2nnn[nH]2)cc1)[C@H](C(=O)O)C(C)C` [Valsartan, valsartan, reference compound], in data set [1] (oral), the “T1/2, mean (SD)” value is 13.7 (5.0) h. Moreover, in data set [1], the “Exposure in patients with HF higher than” value is recorded as about 132%; the “Dose proportionality” value is recorded as “less than dose‐proportional”. For the same molecule, in data set [1] (oral, 200 mg), the Tmax was at most 2 h. In addition, in data set [1] (po, 100 mg), the AUC(0-t) came out at 25900 ng·h/mL, the maximum concentration (Cmax) came to 3810 ng/mL and the time of peak concentration (Tmax) turned out to be 2 h. Also, in data set [1] (po, 200 mg), the exposure AUC(0-t) is 38800 ng·h/mL, the maximum concentration (Cmax) was 6040 ng/mL and the time of peak concentration (Tmax) was 2 h.

Turning to Sacubitril/valsartan [LCZ696], the “Predose plasma aldosterone level compared with baseline” value in data set [2] (Day 7 (LCZ696 100 mg bid)) was “trend toward a reduction”. Also, the “Decrease in plasma aldosterone levels” value in data set [2] (Day 21) was 21%. The “Plasma aldosterone, ratio-to-baseline [95% CI]” value in data set [2] (setting [15]) is 0.79 [0.65–0.95]. The “Plasma ANP, ratio-to-baseline (95% CI)” value in data set [3] (Day 7 (LCZ696 100 mg bid)) is 0.92 (0.80–1.05) P = 0.223; in [3] (Day 21 (LCZ696 200 mg bid)) it was 1.00 (0.80–1.26) P = 0.986. Also, the “Plasma ANP, predose” value in data set [3] (setting [16]) is recorded as 105.20 pg/mL; in [3] (setting [17]), 110.83 pg/mL. Further, the “Plasma ANP versus baseline” value in data set [3] (either treatment period (100 and 200 mg bid)) is on record as “not significantly different from baseline”. Further, the figures for the “Urine ANP, ratio-to-baseline (95% CI)” value in data set [4] (Day 7 (LCZ696 100 mg bid)) and in data set [4] (Day 21 (LCZ696 200 mg bid)) were 1.69 (1.40–2.03) P < 0.001 and 1.82 (1.54–2.17) P < 0.001, respectively. For the same molecule, the “Urine ANP” value in [4] (setting [16]) is recorded as 353.42 ng; in data set [4] (setting [17]), 378.48 ng. Besides, the “Change in mean urinary sodium, potassium, and creatinine excretion” value in data set [5] is on record as “No statistically significant changes”. The figures for the “PRC, ratio-to-baseline (95% CI)” value in [6] (Day 7 (LCZ696 100 mg bid)) and in data set [6] (Day 21 (LCZ696 200 mg bid)) were 4.30 (2.78–6.64) P < 0.001 and 3.50 (2.13–5.76) P < 0.001, respectively. Also, the results for the “PRC, predose” value in data set [6] (setting [16]) and in [6] (setting [17]) were 42.64 pg/mL and 34.11 pg/mL, respectively. The “Urinary NT-proBNP, ratio-to-baseline” value in data set [7] (after LCZ696 100 mg bid for 7 days) came to 0.68; in [7] (after LCZ696 200 mg bid for 14 days), 0.74. For the same molecule, the “Urine cGMP, ratio-to-baseline (95% CI)” value was 1.17 (0.97–1.40) P = 0.090 in [8] (Day 7 (LCZ696 100 mg bid)) and 1.22 (1.01–1.47) P = 0.040 in data set [8] (Day 21 (LCZ696 200 mg bid)). In addition, the results for the “Urine cGMP” value in data set [8] (setting [16]) and in data set [8] (setting [17]) were 1096.09 nmol and 1180.57 nmol, respectively. In addition, the “Predose plasma ET-1 level compared with baseline” value in data set [9] (Day 7 (LCZ696 100 mg bid)) is listed as “trend toward a reduction”. Besides, the “Plasma ET-1, ratio-to-baseline [95% CI]” value in [9] (setting [15]) was 0.80 [0.71–0.91]. For the same molecule, the “PRA, ratio-to-baseline (95% CI)” value is given as 3.94 (2.27–6.87) P < 0.001 in data set [10] (Day 7 (LCZ696 100 mg bid)) and 2.27 (1.20–4.32) P = 0.014 in data set [10] (Day 21 (LCZ696 200 mg bid)). For the same molecule, the “PRA, predose” value in [10] (Day 7 (LCZ696 100 mg bid), 29 patients) came out at 2.70 ng/mL/h; in data set [10] (Day 21 (LCZ696 200 mg bid), 26 patients) it was 1.64 ng/mL/h. Also, the “Plasma NT-proBNP, ratio-to-baseline [95% CI]” value in data set [11] (Day 7 (LCZ696 100 mg bid)) was 0.53 [0.45–0.62]; in [11] (Day 21 (LCZ696 200 mg bid)) it was 0.56 [0.45–0.70]. The entries for the “Plasma cGMP, ratio-to-baseline (95% CI)” value in data set [12] (Day 7 (LCZ696 100 mg bid)) and in data set [12] (Day 21 (LCZ696 200 mg bid)) were 1.24 (1.06–1.45) P = 0.008 and 1.38 (1.16–1.65) P < 0.001, respectively. Also, the “Plasma cGMP, predose” value in [12] (Day 7 (LCZ696 100 mg bid), N=30, patients with HFrEF) worked out at 13.83 nmol/L; in data set [12] (setting [17]) it was 15.07 nmol/L. In addition, the “Dose relation of the frequency of AEs” value in data set [13] (100 vs 200 mg bid) is “not dose related”. Besides, in [13] (LCZ696 100 mg bid 7 days then 200 mg bid 14 days, 30 patients), the “Deaths or serious AEs during the study” value is recorded as “No deaths or serious AEs occurred”. Moreover, the “Subjects with AE” value in data set [13] (LCZ696 100 mg bid (N=30), 7-day titration period) is on record as 16 (53.3%) n (%); in [13] (LCZ696 200 mg bid (N=30), 14-day treatment period) it was 15 (50.0%) n (%); in data set [13] (Total (N=30)) it was 21 (70.0%) n (%). In data set [13] (LCZ696 100 mg bid for 7 days and 200 mg bid for 14 days), the Overall tolerability entry was “well tolerated”. The “Patients who completed the study treatment as per protocol” value in data set [13] (of 30 patients) is 27 (90%) n (%). Also, the “Hypotension reported as an AE” value in [13] (whole study) is on record as “not reported”. In addition, the “Reduction of CV and all-cause mortality and HF hospitalizations versus enalapril” value in data set [14] is on record as “superior”.

The term Tmax denotes the time from dosing to the highest level. In general, AUC(0-t) refers to the area under the concentration-time curve up to a stated or last time point. Lower therefore signals low exposure. Usually Cmax stands for the maximum level reached in the sampled fluid or tissue.
